Assay outcomes from PubChem BioAssay.
Rows were chosen to be rich in hits. Some 1.4% of all compounds tested hit in one or more screens of this group.
STAT3 act: STAT3 signaling activation. activation (% of control), % at 5.6 µM. U3A cells, IL-6 STAT3-luciferase reporter, luminescence; 100% = signal with IL-6 EC80 alone. actives 0.91% (n = 190,000). AID 871;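 active = activation above the screen-wide mean of compound activation plus 3 SD, cut at about 130% in these data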
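Test system: human U3A cells carrying STAT3-luciferase construct; control set: IL-6-only wells as 100% reference; timing: compound pre-incubation 1 h before IL-6, then 6 h stimulation at 37 °C; also added: IL-6 stimulus at 33 ng/mL final; evaluation: % activation versus median of IL-6-stimulated wells; detection: reporter luminescence signal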
Platelet DG rel: platelet dense granule release activity | human platelet-rich plasma, SFLLRN dense granule ATP release, luminescence | inhibition, %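 (compounds screened at 7.5 µM in platelet-rich plasma)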 | actives 0.22% (n = 300,000) | AID 1663;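 active = mean replicate score, as percent of positive control, at or above 50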
PERK inhibitor: inhibitors of human PERK kinase; Q9NZJ5; CHO PERK-DD fusion, SEAP luminescence translation reporter; inhibition, % at 5.6 µM; actives 0.17% (n = 220,000); AID 1416;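 active = inhibition above the mean inhibition of all tested compounds plus 3 SD, set separately per screening campaign, cut at about 2.9% in these data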;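 also: PERK kinase domain activated by AP20187 dimerizer at 100 nM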
STAT1 inh: inhibitors of IFN-gamma induced STAT1 signaling | AID 920 | NIH 3T3 STAT1-luciferase reporter, luminescence | actives 0.35% (n = 200,000) | inhibition, % at 5.5 µM;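 active = inhibition above a set limit, the mean inhibition across all tested compounds plus 3 SD, cut at about 34% in these data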
STAT3 blocker: reduces IL-6 driven STAT3 reporter signal; U3A cells, IL-6 STAT3-luciferase reporter, luminescence; host cell line lacks STAT1; inhibition, % at 5.5 µM; actives 0.89% (n = 190,000);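 active = inhibition above the mean inhibition across all screened compounds plus 3 SD, cut at about 44% in these data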
Of the large screens only hits and unclear results are named; the others gave an inactive call.

C(=C\c1ccc2ccccc2n1)/c1ccccc1	none (no result: STAT3 act, STAT1 inh, STAT3 blocker)
c1ccc2c(-c3nc(-c4ccncc4)no3)cccc2c1	STAT3 act 136
COc1ccc(S(=O)(=O)N(C)CC(=O)Nc2ccc3c(c2)OCO3)cc1OC	Platelet DG rel 71
O=C(Nc1ccc(Cl)cc1)Nc1csc([N+](=O)[O-])c1	none (no result: STAT3 act, STAT1 inh, STAT3 blocker)
O=C(Nc1ccc2c(c1)OCCO2)c1ccc2nccnc2c1	STAT3 blocker 50
COc1ccc(-c2nc3c([nH]2)c(=O)n(C)c(=O)n3C)c(OC)c1	STAT3 act 134
N#C/C(=C\Nc1ccc(Cl)cn1)S(=O)(=O)c1ccccc1	none (no result: STAT3 act, STAT1 inh, STAT3 blocker)
CCOC(=O)c1cn(-c2nc(-c3ccc(Cl)cc3)cs2)c2c(F)c(N3CC(C)OC(C)C3)c(F)cc2c1=O (stereo not drawn)	PERK inhibitor 3.2 (no result: Platelet DG rel)
COc1ccc(N2CCN(c3ncnc4c3[nH]c3ccccc34)CC2)cc1	STAT1 inh 41, STAT3 blocker 77
O=c1cc(COc2ncnc3c(Cl)cc(Cl)cc23)nc2sccn12	Platelet DG rel 52 (no result: STAT3 act, STAT1 inh, STAT3 blocker)
CCOC(CCc1c(C)nc(NC(C)=O)[nH]c1=O)OCC	PERK inhibitor 3.1 (no result: STAT3 act, STAT1 inh, STAT3 blocker)
COCc1cc(C)n(CC(=O)Nc2ccc(N3CCOCC3)cc2)c(=O)c1C#N	none (no result: STAT3 act, PERK inhibitor, STAT1 inh, STAT3 blocker)
COC(=O)c1sccc1NC(=O)c1cccc(Cl)c1	none (no result: STAT3 act, PERK inhibitor, STAT1 inh, STAT3 blocker)
CCOC(=O)c1c(C)[nH]c(C)c1C(=O)CSc1nnc(-c2cc(OC)c(OC)c(OC)c2)o1	PERK inhibitor 3.2
Cc1cc(C(=O)COC(=O)c2cccn2C)c(C)n1Cc1ccco1	STAT1 inh 37, STAT3 blocker 69
O=[N+]([O-])c1cc(N=Nc2ccc3ccccc3c2)ccc1O	Platelet DG rel 55 (no result: STAT3 act, PERK inhibitor, STAT1 inh, STAT3 blocker)
COc1ccc(C(=O)N2CCCC(c3nc(-c4ccc(OC)c(OC)c4)no3)C2)c(OC)c1 (stereo not drawn)	Platelet DG rel 50
COc1ccc(Cl)cc1C(=O)Nc1ccc2c(c1)OCO2	STAT3 act 151
c1ccc(Nc2nc3ccccc3o2)cc1	none
Cn1c(-c2ccc(N)cc2)nc2ccccc21	none (no result: Platelet DG rel)
O=C(Nc1cccc(NC(=O)c2cccnc2Cl)c1)c1ccco1	Platelet DG rel 112
CC(=O)c1ccc(N/N=C2/CCCNC2=O)cc1	PERK inhibitor 4.0 (no result: STAT3 act, STAT1 inh, STAT3 blocker)
Cc1ccc(-c2nc(-c3ccccc3)no2)c(Cl)c1	STAT1 inh 69, STAT3 blocker 101
COC(=O)c1sccc1NC(=O)c1cccs1	none (no result: STAT3 act, STAT1 inh, STAT3 blocker)
O=C(Nc1ccccn1)c1cc2ccccc2o1	Platelet DG rel inconclusive, STAT1 inh 53, STAT3 blocker 89
COc1ccc(S(=O)(=O)N2CCOCC2)cc1NC(=O)CSc1nnc2c(n1)[nH]c1ccccc12	none (no result: STAT3 act, STAT1 inh, STAT3 blocker)
COc1ccc(NC(=S)Nc2ccc(S(=O)(=O)N3CCOCC3)cc2)c(OC)c1	none
Cc1ccc(S(=O)(=O)NC2CCCC2)cc1C	none (no result: Platelet DG rel)
CCOP(=O)(OCC)C(NC(=O)Nc1ccc(C)cc1)C(N)=O (stereo not drawn)	none (no result: STAT3 act, STAT1 inh, STAT3 blocker)
CCc1ccccc1N(CC(=O)NCc1ccco1)C(=O)CCC(=O)Nc1nccs1	none (no result: STAT3 act, PERK inhibitor, STAT1 inh, STAT3 blocker)
Cc1ccc(-c2nc(=S)c3c(n2Cc2ccco2)CCCC3)cc1	STAT3 act 143 (no result: Platelet DG rel)
CC12CCCCN1CCCc1c2[nH]c2ccccc12 (stereo not drawn)	STAT3 act 136
C=CCn1c(SCC(=O)Nc2cc(C)on2)nc2c([nH]c3ccccc32)c1=O	none (no result: STAT3 act, PERK inhibitor, STAT1 inh, STAT3 blocker)
CC1=C(C(=O)OCC2CCCO2)C(c2coc3ccc(Cl)cc3c2=O)C2=C(CCCC2=O)N1 (stereo not drawn)	STAT3 act 134
CC(C)(C)N(CC#CCC1(O)c2ccccc2-c2ccccc21)CCO	none
Cc1cc(C(=O)COC(=O)c2ccco2)c(C)n1Cc1ccco1	none
COc1ccc(C)cc1NC(=O)c1cc2ccccc2o1	none
O=C(NC1CCCC1)C(c1ccccc1)N(Cc1cccnc1)C(=O)Cc1cccs1 (stereo not drawn)	none
CC1=C(C#N)CCC(=O)N1Cc1ccc(C)cc1	none
COc1ccc(-n2ccnc2SCC(=O)NC2CCCC2)c(OC)c1	none
Nc1ccc(C(=O)OCCCc2nc3cc4ccccc4cc3[nH]2)cc1	none (no result: STAT3 act, STAT1 inh, STAT3 blocker)
COc1cc(/C=C(/C(=O)c2cccs2)c2nc3ccccc3[nH]2)ccc1O	STAT3 act 136
c1ccc2c3c([nH]c2c1)C1(CCCCC1)NCC3	none
O=C(Nc1cccc(NC(=O)c2ccccc2Cl)c1)c1ccco1	Platelet DG rel 59 (no result: STAT3 act, PERK inhibitor, STAT1 inh, STAT3 blocker)
O=C(N/N=C/c1ccccc1C(=O)O)c1ccc(COc2cccc3cccnc23)cc1	none
CCOC(=O)c1ccc(N=c2sc(C(=O)OC)cc(=O)n2Cc2ccc3c(c2)OCO3)cc1	none
CCSc1nnc(NC(=O)c2cc(-c3ccccc3O)n[nH]2)s1	PERK inhibitor 3.8 (no result: STAT3 act, STAT1 inh, STAT3 blocker)
CCc1ccc(C(=O)NC(=S)NCc2cccnc2)cc1	none (no result: STAT3 act, PERK inhibitor, STAT1 inh, STAT3 blocker)
CCC(C)N(CC(=O)Nc1cccc(C)c1C)C(=O)CCl (stereo not drawn)	STAT1 inh 38, STAT3 blocker 70
Cc1ccccc1OCC(=O)Nc1cccc(C(=O)O)c1	STAT1 inh 97, STAT3 blocker 103
COc1ccc(O)c(/C=N/NC(=O)CN2CCS(=O)(=O)CC2)c1	none (no result: STAT3 act, PERK inhibitor, STAT1 inh, STAT3 blocker)
COc1cc(OC)cc(-c2nc3cc(C)ccc3o2)c1	STAT3 act 171
CCOc1cc(C(=O)Nc2ncn[nH]2)cc(OCC)c1OCC	none
CC(=O)Nc1nonc1-c1ccccc1	PERK inhibitor 3.2
CSc1nnc(-c2ccccc2)c(-c2ccccc2)n1	none (no result: STAT3 act, STAT1 inh, STAT3 blocker)
Cc1ccc2nc(-c3ccc(SCC(=O)N4CCc5ccccc54)nc3)[nH]c2c1	STAT3 act 143
O=C(NNC(=O)c1ccc(-c2ccccc2)cc1)Nc1ccccc1F	none (no result: STAT3 act, PERK inhibitor, STAT1 inh, STAT3 blocker)
Cc1cc(C)c2cc(C#N)c(NCCOC(=O)c3ccccc3C)nc2c1	PERK inhibitor 3.2
c1ccc(-c2noc(-c3cccc4ccccc34)n2)cc1	STAT3 act 192
CCC(C)[C@@H](C(=O)NCC1CCC(C(=O)O)CC1)n1nnc2ccccc2c1=O (stereo partly drawn)	PERK inhibitor 2.9
O=C1c2ccccc2C(=O)N1CCOc1ccccc1	STAT3 act 138
Fc1ccc(-c2cn3cc(C(F)(F)F)cc(Cl)c3n2)cc1	STAT3 act 174
COc1ccc(OCC(=O)N/N=C/c2ccc(O[C@@H]3O[C@H](CO)[C@@H](O)[C@H](O)[C@H]3O)cc2)cc1	PERK inhibitor 3.4
Cc1ccccc1NS(=O)(=O)c1cc(C(=O)Nc2cccc(N(C)S(C)(=O)=O)c2)ccc1C	none
O=C(O)c1ccc(-c2nc(-c3ccccc3)c(-c3cccs3)[nH]2)cc1	PERK inhibitor 4.3 (no result: STAT3 act, STAT1 inh, STAT3 blocker)
COc1cc(/C=N/NS(=O)(=O)c2ccc(C)cc2)ccc1OCc1ccc(C(=O)O)cc1	PERK inhibitor 2.9, STAT1 inh 85, STAT3 blocker 54
Cc1cccc(-c2nc(=S)c3c(n2Cc2ccco2)CCCC3)c1	none
O=S(=O)(Nc1ccc(-c2ccc(N3CCOCC3)nn2)cc1)c1ccc(Cl)c(Cl)c1	Platelet DG rel 50 (no result: STAT3 act, PERK inhibitor, STAT1 inh, STAT3 blocker)
CCC(=O)Nc1ccc2c(c1)nc(CCNC(=O)c1ccco1)n2C	none (no result: STAT3 act, PERK inhibitor, STAT1 inh, STAT3 blocker)
CCOC(=O)c1cccc(NC(=O)Nc2ccc(OCC)cc2)c1	STAT1 inh 65, STAT3 blocker 53
O=C(CSc1nc2ccccc2o1)Nc1nc2ccc(Br)cc2s1	none
Cc1ccc(CSCC2Nc3ccc(C(=O)N4CCN(c5cccc(C)c5)C(C)C4)cc3NC2=O)cc1 (stereo not drawn)	none (no result: STAT3 act, PERK inhibitor, STAT1 inh, STAT3 blocker)
